Data as given in article PMC8137654 (Bioconjugate chemistry, 2021).
“Also recorded” adds a separate entry of the source. Non-standard residues stand in square brackets, D forms with d. Residues, ends and D or L forms follow the SMILES beside them. ξ: configuration not given here. *: point of attachment. X1 = COc1cc(N=Nc2ccccc2[N+](=O)[O-])c(C)cc1N=Nc1ccc(N(C)CCCC(=O)*)cc1; X2 = O=C(O)c1cc(C(=O)*)ccc1-c1c2ccc(=O)cc-2oc2cc(O)ccc12; X3 = O=P(O)(O)C(O)(CCN*)P(=O)(O)O; ξH = NC(Cc1c[nH]cn1)C(=O)O; ξQ = NC(=O)CCC(N)C(=O)O; ξP = O=C(O)C1CCCN1; βAla = NCCC(=O)O

Key:
Ctsk [1] = target: T1, Ctsk (Homo sapiens, UniProt P43235); settings: reported value; ref [25]; cited from earlier work
T1 sequence (P43235 115-329): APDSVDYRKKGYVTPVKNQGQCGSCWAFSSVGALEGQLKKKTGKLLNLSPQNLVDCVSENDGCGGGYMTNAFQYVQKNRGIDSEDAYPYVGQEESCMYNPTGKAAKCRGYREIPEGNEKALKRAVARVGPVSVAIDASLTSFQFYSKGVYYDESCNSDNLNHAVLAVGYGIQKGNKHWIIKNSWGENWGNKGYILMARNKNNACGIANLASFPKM

human osteoclasts = test: Activation of OFS-1 adsorbed on HAp by resorbing human osteoclasts; format: cell-based
Summary of the method: (§1)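 HAp […]-coated polystyrene wells were pre-treated with 5.0 μM OFS-1 and washed with PBS. They were then seeded with human osteoclasts, alone or co-cultured with RPMI-8226-Luc myeloma cells, with or without 30 nM odanacatib. Wells were imaged by bright-field and fluorescence microscopy (time-lapse video) for 24 h at 37 °C to record resorption pits and probe fluorescence.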

[2] = test system: osteoclasts co-cultured with RPMI-8226-Luc human multiple myeloma cells; test: Activation of OFS-1 on HAp by osteoclasts co-cultured with RPMI-8226-Luc cells; format: cell-based
Summary of the method: as §1

Ctsk [3] = target: T1, Ctsk; test: Kinetics of Ctsk-catalyzed OFS-1 activation in solution; format: biochemical
Ctsk [4] = target: T1, Ctsk; test: Ctsk-induced fluorogenesis of OFS-1 pre-adsorbed on HAp with/without odanacatib; format: biochemical; settings: HAp treated overnight with 0.5 μM OFS-1 in 50 mM acetate pH 5.5, washed; 20 nM Ctsk, 37 °C, 2 h
Summary of the method: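 […] (HAp)-coated polystyrene wells soaked overnight in probe in acetate buffer, then washed repeatedly with water to remove unbound probe. Wells covered with human Ctsk, with Ctsk inhibitor at 0, 1, 5, 10, 30, 50 or 100 nM (n = 3). Fluorescence read at 1 min intervals in a plate reader at 37 °C.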

Ctsk [5] = target: T1, Ctsk; format: biochemical
Summary of the method: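 Probe kept in solution at pH 7 with 20 nM initial human Ctsk. Ctsk inhibitor added to the assay mixture at 0, 1, 5, 10, 30, 50 or 100 nM (n = 3). Fluorescence followed over time through a 2 h incubation, with an enzyme-free control.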

[6] = Adsorption on hydroxyapatite and bone mineral
[7] = test system: RPMI-8226-Luc human multiple myeloma cells engrafted in NSG/BLT humanized mice; test: In vivo fluorescence imaging of multiple myeloma-induced osteolysis; parameters: species or system mouse
Summary of the method: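 NSG mice were co-grafted with human CD34+ hematopoietic stem cells, liver and thymus and irradiated (NSG/BLT). RPMI-8226-Luc cells (15×10^6 per mouse, 100 μL) were given by tail vein; controls received vehicle. Seven days later, 100 μL of 50 μM OFS-1 was injected retro-orbitally. In vivo fluorescence and bioluminescence imaging was done 3, 4 and 5 wk after cell injection, plus ex vivo micro-CT. Control n = 1, myeloma mice n = 3.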

[8] = OFS-1 fluorescence in water without enzyme; format: physicochemical; settings: 10 μM OFS-1 in water, 48 h, 37 °C
Ctsk [9] = target: T1, Ctsk; settings: cited from earlier work
[10] = ref [14]; cited from earlier work

Abz-HPGGPQ-EDN2Ph
catalytic efficiency (Ctsk [1]): 426000 M⁻¹ s⁻¹

CC(C)(F)C[C@H](N[C@@H](c1ccc(-c2ccc(S(C)(=O)=O)cc2)cc1)C(F)(F)F)C(=O)NC1(C#N)CC1 [odanacatib]
pit formation by osteoclasts with odanacatib (human osteoclasts; 30 nM odanacatib): pit formation was again observed | osteoclast-induced OFS-1 fluorescence with odanacatib (human osteoclasts; 30 nM odanacatib (Figure S9)): fluorescence was suppressed | OFS-1 fluorescent signal in co-culture with odanacatib ([2]; 30 nM odanacatib): effectively inhibited

COc1cc(N=Nc2ccccc2[N+](=O)[O-])c(C)cc1N=Nc1ccc(N(C)CCCC(=O)NCC(=O)NC(Cc2c[nH]cn2)C(=O)N2CCCC2C(=O)NCC(=O)NCC(=O)N2CCCC2C(=O)NC(CCC(N)=O)C(=O)NCC(=O)NCCC(=O)N[C@@H](CCCCNC(=O)c2ccc(-c3c4ccc(=O)cc-4oc4cc(O)ccc34)c(C(=O)O)c2)C(=O)NCCC(O)(P(=O)(O)O)P(=O)(O)O)cc1 (stereo partly drawn) [OFS-1] (X1-G[ξH][ξP]GG[ξP][ξQ]G[βAla]K(X2)-X3)
dependence of fluorescence intensity on OFS-1 concentration (Ctsk [3]; 25 nM human Ctsk, 50 mM sodium acetate pH 5.5, 2.5 mM EDTA, 1 mM DTT, 37 °C, Supplementary Figure S3): depended linearly on the OFS-1 concentration up to 1 μM | catalytic efficiency (kcat/Km) (Ctsk [3]; Ctsk 2.5 nM (Fig. 2), 50 mM NaOAc pH 5.5, 37 °C): 0.97 × 10^5 M-^1 s-^1 | fluorescence on exposure to Ctsk (Ctsk [3]; Ctsk 2.5–20 nM, in solution or pre-adsorbed on HAp): strong fluorescence | cleavage efficiency relative to Abz-HPGGPQ-EDN2Ph (less efficient) (Ctsk [3]; OFS-1 vs literature value of Abz-HPGGPQ-EDN2Ph, ref [25] for the comparator): only fourfold less efficiently | Ctsk-dependent fluorescence of HAp-adsorbed OFS-1 (Ctsk [4]): time-course increase of fluorescent intensity; also recorded: Bright Ctsk-dependent fluorescence was again observed | time-course of OFS-1 fluorescent activity (Ctsk [5]; OFS-1 0.5 μM, 20 nM Ctsk, in solution, pH 7): fluorescent activity was immediately observed within 10 min and reached a plateau thereafter | OFS-1 fluorescence without enzyme (Ctsk [5]; control lacking enzyme, 2 h incubation): essentially unchanged | OFS-1 fluorescence without osteoclasts (human osteoclasts; control wells, 5.0 μM OFS-1, not seeded with osteoclasts): not significantly fluorescent | adsorption on HAp and bone mineral [6]: avidly adsorbed by hydroxyapatite (HAp) and bone mineral surfaces; also recorded: strongly and specifically binds to bone surfaces | OFS-1 fluorescent signal in co-culture ([2]; OFS-1 5.0 μM pre-treated HAp wells, osteoclasts + RPMI-8226-Luc): robust activation of OFS-1 fluorescent signals | OFS-1 fluorescent signal compared to solitary osteoclasts ([2]; osteoclasts + RPMI-8226-Luc vs solitary osteoclasts): increased by RPMI-8226-Luc cells | time from which distinct in vivo fluorescent signal was detected ([7]; 100 μL of 50 μM OFS-1 retro-orbital, weeks after RPMI-8226-Luc cell injection): 4 wk | detection relative to myeloma cell luminescence ([7]; NSG/BLT humanized mice injected with RPMI-8226-Luc cells): before the co-localized luminescence of the myeloma cells could be detected | in vivo OFS-1 signal relative to tumor site / osteolysis lesions ([7]; another mouse, cervical area, post-mortem micro-CT): extensive osteolysis lesions (arrows), which corresponded to the sentinel OFS-1 signal; also recorded: a strong fluorescent signal was detected at (and extending beyond) the bioluminescent tumor site | in vivo OFS-1 signal in control animals ([7]; physiological level of bone resorption, control n = 1): did not show the OFS-1 signal | extrinsic fluorescence in water without enzyme [8]: virtually undetectable

HPGGPQ
cleavage by Ctsk (Ctsk [9]; ref [24]): selectively cleaved by Ctsk | Ctsk cleavage site (original peptide) (Ctsk [9]; well-established cleavage site, no reference at this place): Gly-Gly bond

NCCCC(O)(P(=O)(O)O)P(=O)(O)O [alendronate]
bone-affinity [10]: high bone-affinity

NCCC(O)(P(=O)(O)O)P(=O)(O)O [pamidronate]
bone-affinity [10]: high bone-affinity
